How the values were obtained:
A549 = assay: In vitro cytotoxicity against human A549 cells assessed as growth inhibition by MTT assay; format: functional, cell-based
Summary of the method: (§1)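 Human tumour lines A549 (alveolar adenocarcinoma), HeLa (cervical), MDA-MB-231 and MCF7 (breast adenocarcinoma), plus normal embryonic kidney HEK293, all ATCC-sourced, grown in 96-well plates. Growth inhibition read as cell-mediated reduction of tetrazolium salt (MTT) to formazan, with doxorubicin as standard. IC50 (µM) calculated from absorbance dose-response curves.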

HeLa = assay: In vitro cytotoxicity against human HeLa cells assessed as growth inhibition by MTT assay; format: functional, cell-based; summary of the method: as §1
MDA-MB-231 = assay: In vitro cytotoxicity against human MDA-MB-231 cells assessed as growth inhibition by MTT assay; format: functional, cell-based; summary of the method: as §1
MCF7 = assay: In vitro cytotoxicity against human MCF7 cells assessed as growth inhibition by MTT assay; format: functional, cell-based; summary of the method: as §1
HEK293 = assay: In vitro cytotoxicity against HEK293 cells assessed as growth inhibition by MTT assay; format: cell-based; details: Homo sapiens; summary of the method: as §1

Compound `O=c1oc2ccccc2c2c1CCCc1ccccc1-2` has an IC50 (A549) of 3.35 µM, an IC50 (HeLa) of 14.1 µM and an IC50 (MDA-MB-231) of 16.8 µM. The IC50 (MCF7) was 9.63 µM and the IC50 (HEK293) was over 200 µM.
With `Cc1cc2c(cc1C)-c1c(c(=O)oc3ccc(Cl)cc13)CCC2` the IC50 (A549) was 10.8 µM, the IC50 (HeLa) was 12.7 µM and the IC50 (MDA-MB-231) was 13.3 µM. For the same compound, the IC50 (MCF7) was 15.8 µM and the IC50 (HEK293) was over 200 µM.
With `COc1cc2c(cc1OC)-c1c(c(=O)oc3ccccc13)CCC2` the IC50 (A549) was over 200 µM, the IC50 (HeLa) was 6.72 µM and the IC50 (MDA-MB-231) was 4.87 µM. It also gave an IC50 (MCF7) of over 200 µM and an IC50 (HEK293) of over 200 µM.
Compound `COc1cccc2c1C(=O)c1c(O)c3c(c(O)c1C2=O)C[C@@](O)(C(=O)CO)C[C@@H]3O[C@H]1C[C@H](N)[C@H](O)[C@H](C)O1` [DOXORUBICIN] has an IC50 (HEK293) of over 200 µM.
